Scp-1 inhibitor: Scp-1 phosphatase inhibitors, primary screen, biochemical, colorimetric, uHTS. Carboxy-terminal domain RNA polymerase II polypeptide A small phosphatase 1 (Homo …. Recombinant Scp1, phosphopeptide, malachite green phosphate absorbance. inhibition, % at 20 µM. 340,000 tested, 0.88% active. AID 493091, 2011;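 active means inhibition above about 50% at 20 µM, limit read from the data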
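System: truncated SCP-1 phosphatase (76-261aa); medium: Tris acetate buffer pH 5.5 with MgCl2 and Tween-20; incubation: 45 min room-temperature reaction, 5 min colour, 30 min stabiliser; compound: single 20 µM dose, 1% DMSO; reagent: Phosphorylated 17-residue peptide substrate; read-out: % inhibition at 20 µM; technique: colorimetric free-phosphate detection, absorbance 630 nm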
SUMO1-SIM PPI: modulators of SUMO1 protein-protein interactions, primary screen, biochemical, uHTS. Small ubiquitin-related modifier 1 (Homo sapiens), P63165. SUMO1 binding to a labelled peptide, TR-FRET, 1 h. inhibition, % at 20 µM. 360,000 tested, 0.33% active; in the data active means inhibition above about 37%
Target sequence (P63165 whole entry, looked up): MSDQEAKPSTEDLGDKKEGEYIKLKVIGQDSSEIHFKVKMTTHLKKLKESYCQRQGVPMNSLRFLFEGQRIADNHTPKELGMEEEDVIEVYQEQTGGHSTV
GRK2 inh: compounds blocking aptamer binding on GRK2 – biochemical, human GRK2, bead flow cytometry, HTS, primary screen; Beta-adrenergic receptor kinase 1 (Homo sapiens), P25098; FAM-aptamer displacement from GRK2; inhibition of aptamer binding, % at 10 µM; 330,000 tested, 0.59% active; AID 488847, 2010;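 active means inhibition of aptamer binding above 40%, roughly 3 SD of noise, on plates passing a quality check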;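 further: median bead fluorescence of bound FAM aptamer so fluorescent compounds give negative values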
DNMT1 inh: human DNMT1 methyltransferase inhibitors, primary screen, biochemical, molecular beacon, fluorescence, HinP1I cleavage, uHTS; DNA (cytosine-5)-methyltransferase 1 (Homo sapiens), P26358; inhibition (reported as % activation of signal), % at 10 µM; 360,000 tested, 0.83% active; AID 588458, 2011; in the data active means inhibition above about 50%
LMPTP inh: LMPTP phosphatase inhibitors, primary screen, biochemical, fluorescence intensity, uHTS. Low molecular weight phosphotyrosine protein phosphatase (Homo sapiens), P24666. recombinant LMPTP-A, OMFP fluorogenic substrate. inhibition, % at 20 µM. 360,000 tested, 0.22% active. AID 651560, 2012;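 active means compounds that cut the enzyme signal by at least half of the control window in the single-dose screen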
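material = LMPTP-A | quantity = 0.625 nM enzyme | reagent = OMFP substrate, 400 µM final | buffer or medium = Bis-Tris pH 6.0, DTT, detergent | detection = endpoint fluorescence intensity from OMFP dephosphorylation | dosing = single 20 µM dose | read-out basis = % inhibition relative to no-enzyme and uninhibited control wells | control set = no-enzyme and uninhibited controls | timing = 50 min at room temperature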
STEP block: STEP phosphatase inhibitors, primary screen, biochemical, fluorescence intensity, uHTS; Tyrosine-protein phosphatase non-receptor type 5 (Homo sapiens), P54829; recombinant STEP, OMFP fluorogenic substrate; inhibition, % at 20 µM; 360,000 tested, 0.25% active; AID 588621, 2011;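 active means inhibition at 20 µM, scaled per plate between control wells, above about 37%, limit read from the data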
Target sequence (P54829 whole entry, looked up): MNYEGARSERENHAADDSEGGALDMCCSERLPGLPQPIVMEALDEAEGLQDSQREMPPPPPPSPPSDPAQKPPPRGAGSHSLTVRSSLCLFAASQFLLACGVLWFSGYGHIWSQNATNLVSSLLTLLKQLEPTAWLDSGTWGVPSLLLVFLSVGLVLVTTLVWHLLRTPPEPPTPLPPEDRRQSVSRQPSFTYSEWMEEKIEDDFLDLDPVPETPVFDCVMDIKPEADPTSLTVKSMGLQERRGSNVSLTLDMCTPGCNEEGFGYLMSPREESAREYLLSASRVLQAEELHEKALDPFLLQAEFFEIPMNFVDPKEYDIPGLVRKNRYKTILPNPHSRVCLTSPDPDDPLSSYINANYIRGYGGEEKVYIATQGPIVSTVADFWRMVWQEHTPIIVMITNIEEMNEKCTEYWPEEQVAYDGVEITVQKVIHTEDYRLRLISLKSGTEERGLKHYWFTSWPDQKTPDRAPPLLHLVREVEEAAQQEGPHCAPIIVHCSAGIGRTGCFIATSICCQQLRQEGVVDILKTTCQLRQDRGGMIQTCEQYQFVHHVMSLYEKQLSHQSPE
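System: isolated STEP enzyme; schedule: 20 min enzyme reaction at room temperature, protected from light; medium: Bis-Tris buffer pH 6.0, 2.5 mM DTT, 0.005% Tween 20; signal: fluorescence, 480/540 nm; dosing: single compound dose of 20 µM, 1% DMSO final; also added: OMFP substrate, 25 µM final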
Numbers stand for hits; n = inactive; x = no result given; + = active, no number. An excerpt weighted towards active compounds, which were near 2.2% of everything screened.

SMILES	Scp-1 inhibitor	SUMO1-SIM PPI	GRK2 inh	DNMT1 inh	LMPTP inh	STEP block
CN(C)c1ccc(C=c2c3cc(O)ccc3n3c2cc(-c2ccccc2)[n+]3C)cc1	n	68.8	x	n	93.8	n
O=C(CCN1CCCCC1)c1cccc(Cl)c1	n	n	x	n	n	n
CC1CCCN(Cc2c(O)ccc3c2O/C(=C\c2ccco2)C3=O)C1 (stereo unspecified)	n	n	n	61	n	n
CCN1C(=O)[C@H]2[C@@H](c3ccc(OC)cc3)N[C@]3(CCCN(Cc4ccc(C)cc4)C3=O)[C@H]2C1=O	x	n	x	n	n	n
COCC(C)n1c(C)cc(C(=O)COC(=O)c2c(C)nn(-c3ccccc3)c2C)c1C (stereo unspecified)	n	n	n	n	n	n
O=C(NCc1ccccc1)c1ccc2nc(-c3ccco3)c(-c3ccco3)nc2c1	84	41	n	102	75	n
Cc1ccc(C)c(N2CCN(S(=O)(=O)c3ccc4c(c3)C(C)(C)C(=O)N4C)CC2)c1	n	n	n	n	n	n
COc1ccc(NC(=O)C2(C)CCCN(C(C)C)C2)cc1F (stereo unspecified)	x	n	x	n	n	n
Oc1c(N=Nc2nn[nH]n2)ccc2ccccc12	x	50.1	x	n	n	n
Cc1cc2nc3ccc(=[N+](C)C)cc-3sc2cc1N	n	54	x	57	n	n
O=C(O)c1cc(-c2ccc(/C=C3/SC(=S)N(Cc4ccccc4)C3=O)o2)ccc1Cl	56.9	n	x	83.3	71.3	n
COCCNc1nc(NCc2ccc(C)cc2C)c2sccc2n1	x	n	x	n	59	n
CC[n+]1c(/C=C2\Sc3ccccc3N2C)ccc2cccc(C)c21	n	n	x	n	80.8	n
COC(=O)Cn1c(C)c(C(C)=O)c(C(C)=O)c1C	n	48	n	n	n	n
COc1cccc2c1[C@@H]1CN(CCCCn3c(=O)[nH]c4c(sc5ncc(-c6ccccc6)nc54)c3=O)C[C@@H]1CO2	n	n	n	n	67	n
CCN(CC(=O)Nc1c(F)cccc1F)C(=O)CNC(=O)c1ccc2ccccc2c1	n	n	n	n	n	n
Oc1c(Cl)cc(Cl)c2cccnc12	n	n	x	n	n	n
CC(C)CC1C(=O)N(Cc2cn(CC3CCCCC3)nn2)CCS(=O)(=O)N1Cc1ccc(-c2ccc(F)nc2)cc1 (stereo unspecified)	x	n	x	n	n	n
COc1cc(/C=N/NC(=O)c2cccnc2)ccc1OCC(=O)Nc1ccccc1Cl	n	86	n	n	n	n
O=C(NCc1ccc(Cl)cc1)C1CCCN(C(=O)c2ccc(Cl)cc2)C1 (stereo unspecified)	n	n	n	n	n	n
Cc1ccc(S(=O)(=O)NCCSCc2ccco2)cc1	n	n	n	n	n	n
C#CCN1C(=O)S/C(=C\c2ccc(-c3ccc(C(=O)O)cc3C)o2)C1=O	61.7	n	n	79.1	n	n
CCC[n+]1c2ccccc2cc2ccccc21	55	n	n	n	n	n
CC[C@@]1(O)C(=O)OCc2c1cc1n(c2=O)Cc2cc3c(N)cccc3nc2-1	57	n	n	n	n	n
O=Cc1c(NCc2ccccc2)c2ccccc2[nH]c1=O	n	n	n	n	n	n
SMILES	Scp-1 inhibitor	SUMO1-SIM PPI	GRK2 inh	DNMT1 inh	LMPTP inh	STEP block
O=C(NC1CCCCC1)c1sc(=S)n2c1[nH]c(=O)c1ccccc12	80	n	n	n	n	n
CCCc1nc2ccccc2c(C(=O)OCC(=O)N2CCc3ccccc32)c1CC	n	n	n	n	n	n
CCC(CO)Nc1ccn2nc(-c3cccs3)cc2n1 (stereo unspecified)	x	n	x	n	n	n
O=C(OCCNc1nc(-c2ccccc2)nc2ccccc12)c1ccncc1	n	n	n	n	62	n
Cc1cccc(C)c1-n1nnnc1C(c1ccnc2ccccc12)N(Cc1ccccc1)Cc1ccccc1 (stereo unspecified)	x	n	x	x	n	x
COC(=O)[C@H](CC(C)C)NC(=O)/C=C/[C@H]1O[C@@H](n2ccc(=O)[nH]c2=O)[C@H](O)[C@@H]1O	x	n	x	n	n	n
N#Cc1c(-c2ccccc2)nc(SCC(=O)N2c3ccccc3Sc3ccccc32)[nH]c1=O	n	47	n	n	n	n
C[n+]1c(-c2ccccc2)cc2c(=Cc3ccc([N+](=O)[O-])cc3)c3ccccc3n21	n	n	x	51.9	n	n
Oc1ccc(N=Nc2ccc3c(c2)OCO3)c2ccccc12	x	x	78	x	x	x
C#CCOCCOCCOCCNc1nc(N2CCN(C(=O)CCCCCCCCCCNC(=O)[C@H](CCCCN)n3cc(CCO)nn3)CC2)nc(N2CCN(C(=O)CCCCCCCCCCNC(=O)[C@H](CCCN=C(N)N)n3cc(C[C@@H](C)CC)nn3)CC2)n1	n	90	n	n	n	n
Nc1nc2cc3c(cc2cc1C(=O)NCc1ccc(F)cc1)OCO3	x	n	x	x	n	x
Cc1ccc(S(=O)(=O)N2[C@@H](c3ccc(C(C)(C)C)cc3)C(C(=O)O)=CC[C@H]2c2ccc(Cl)c(Cl)c2)cc1	n	43	n	n	n	n
CC(C)=CCOc1ccc2c(C)c(CCC(=O)N3C[C@H]4C[C@@H](C3)c3cccc(=O)n3C4)c(=O)oc2c1C	x	n	x	n	n	n
CC(C)Nc1nc(Nc2ccc(C(N)=O)cc2)c2sccc2n1	x	n	x	n	n	n
O=C(Nc1nc2ccccc2s1)C1CC(=O)N(c2ccccc2)C1 (stereo unspecified)	n	n	n	n	n	n
CC(=O)c1ccc(OCCCC(=O)Nc2nnc(C3CC3)s2)cc1	n	n	n	n	n	n
COc1ccc2ccccc2c1C=NN1CCCCC1	x	n	x	n	n	n
O=C(N=Nc1c(O)[nH]c2ccc(F)cc12)c1ccc(NS(=O)(=O)c2cccs2)cc1	n	n	n	n	52.6	n
CSc1ccc(CN2C(=O)C(F)(F)Oc3c(C(C)=O)cccc32)cc1	x	n	x	n	n	n
Nc1ccc(NC(=O)c2ccc(C(=O)Nc3ccc(N)cc3)cc2)cc1	n	59.4	n	n	n	n
Cc1ccc(/C=C2\SC(=S)N(CCCC(=O)Nc3cccc(C(=O)O)c3)C2=O)cc1	n	n	n	n	n	n
CC(C)(C)OC(=O)CN1C(=O)S/C(=C\c2ccc(-c3cccc(C(=O)O)c3)o2)C1=O	x	x	n	x	x	x
NS(=O)(=O)c1ccc(CCNC(=O)COC(=O)CCc2c[nH]c3ccccc23)cc1	n	n	n	n	n	n
O=C(O)c1cc(S(=O)(=O)NCCN2CCNC2=O)ccc1O	n	n	n	n	n	n
Cc1coc2c1C(=O)C(=O)c1c-2ccc2c1CCCC2(C)C	n	n	n	52	n	n
